Experiments:
individuals with T1D = details: trials with degludec in T1D; cited from earlier work
[1] = tested on: Japanese individuals with type 1 diabetes; assay: Safety evaluation during treatment periods; type: in vivo, human; details: Japanese T1D; for rate of nocturnal Level 2 hypoglycemia / rate of overall Level 2 hypoglycemia (plasma glucose <3.0 mmol/L): glucose clamps excluded; for rate of overall Level 2 hypoglycemia (plasma glucose <3.0 mmol/L): from SMPG
Procedure, shortened: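 Randomized crossover in Japanese adults with T1D: once-weekly test insulin for 8 weeks and once-daily glargine U100 for 14 days, both with bolus aspart. Safety covered AEs, vital signs, ECG, physical exam and laboratory tests, with clinically significant findings recorded as AEs. Hypoglycemia (Level 2, <3.0 mmol/L; Level 3, severe) and hyperglycemia (>16.7 mmol/L) were identified from SMPG. Events were expressed per patient-year of exposure and summarized descriptively.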

[2] = type: in vivo, human; details: weekly dosing interval at steady state, Japanese T1D
Procedure, shortened: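 Japanese adults (20–64 y) with T1D got subcutaneous thigh doses once weekly around 20:00 for 8 weeks. The constant weekly dose was seven times the run-in daily glargine U100 dose, with glargine top-up in weeks 1–2. Blood was sampled from the first dose to 35 days after the last. Total serum drug (albumin-bound plus unbound) was measured by validated specific immunoassay. AUC was by linear trapezoid over 0–168 h; t½ was log(2)/λz by linear regression.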

[3] = White individuals; cited from earlier work
insulin receptor = details: cited from earlier work
[4] = tested on: Japanese individuals with type 1 diabetes; type: in vivo, human; details: weekly dosing interval at steady state, Japanese T1D
Procedure, shortened: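 Steady-state clamps (target 6.7 mmol/L) ran 24–48 h and 150–168 h after the final weekly dose. Before the clamp, glucose had to stay within ±20% from 60 to 30 min prior, within ±10% in the last 30 min, and fluctuate ≤0.3 mmol/L in the final 10 min. GIR was Loess-smoothed (factor 0.25). A per-participant PK/PD model simulated the daily effect across the full week.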

Substance | rate of clinically significant or severe hypoglycemia previously reported (individuals with T1D) | rate of hyperglycemia (plasma glucose >16.7 mmol/L) [1] [episodes per PYE] | severe (Level 3) hypoglycemic episodes [1] | rate of nocturnal Level 2 hypoglycemia [1] [episodes per PYE] | rate of overall Level 2 hypoglycemia (plasma glucose <3.0 mmol/L) [1] [episodes per PYE] | day of maximum exposure [2] | half-life [3] | affinity for the insulin receptor (insulin receptor) | day of maximum glucose-lowering effect [4]
insulin degludec | 42.5–88.3 episodes per PYE | – | – | – | – | – | – | – | –
insulin glargine U100 [reference compound] | – | 36.5 | no severe (Level 3) hypoglycemic episodes | 9.4 | 30.6 | – | – | – | –
insulin icodec | – | 33.6 | no severe (Level 3) hypoglycemic episodes | 7.8 | 37.3 | Day 1 | approximately 1 week | low affinity | Day 2

Source: publication PMC11871391 (Journal of Diabetes Investigation, 2024)
